Laboratory results taken from ChEMBL document CHEMBL1127511, “Synthesis and antitumor activity of a series of [2-substituted-4,5-bis(aminomethyl)-1,3-dioxolane]platinum(II) complexes” (J Med Chem, 1994).
Where “and” joins values, the source holds several entries; their conditions need not be identical. Equal entries are not always repeated.

Tests used:
[1] = test system: PC-9; test: Cytotoxicity activity against human non-small cell lung adenocarcinoma cell lines PC-9 by using MTT assay; format: functional, cell-based
[2] = test system: SNU-16; test: In vitro cytotoxicity activity against human stomach cancer cell lines SNU-16; format: functional, cell-based
How it was run: (§1)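 Human stomach cancer lines in RPMI-1640 with 10% heat-inactivated FCS and penicillin/streptomycin, 37 °C, 5% CO2, seeded to stay in exponential growth. Compound added as 0.1–100.0 μg/mL solutions (stock, diluted 1:10 in well), triplicate, 4 days. MTT for 4 h, formazan dissolved in DMSO or acidified 2-propanol, read at 540 nm. IC50 from OD relative to control by probit analysis, ≥3 experiments.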

[3] = test system: PC-14; test: Cytotoxicity activity against human non-small cell lung adenocarcinoma cell lines PC-14 by using MTT assay; format: functional, cell-based
[4] = test system: NCI-N87; test: In vitro cytotoxicity activity against human stomach cancer cell lines NCI-N87; format: functional, cell-based; how it was run: as §1
[5] = test system: SNU1; test: In vitro cytotoxicity activity against human stomach cancer cell lines SNU-1; format: functional, cell-based; how it was run: as §1
[6] = test system: MKN-45; test: Cytotoxicity activity against human stomach adenocarcinoma cell lines MKN-45by using MTT assay; format: functional, cell-based; how it was run: as §1
[7] = test system: SNU-5; test: In vitro cytotoxicity activity against human stomach cancer cell lines SNU-5; format: functional, cell-based; how it was run: as §1
[8] = test system: KATO III stomach cancer cell line; test: Cytotoxicity activity against human stomach adenocarcinoma cell lines KATO-III by using MTT assay; format: functional, cell-based; how it was run: as §1
[9] = Number of deaths/number of animals tested; out of 7 mouse; format: functional
How it was run: (§2)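 L1210-bearing BDF1 mice (1 × 10^6 cells ip, day 0), seven per dose group, treated ip on days 1, 5 and 9. Toxic deaths counted per group. Cures are animals without gross evidence of tumor on day 50, when experiments ended.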

[10] = test system: Mus musculus; test: The serum levels of blood urea nitrogen in mice after a single intraperitoneal at dose 150 mg/kg on day1; format: functional, organism-based; design: dose 150 mg/kg
How it was run: (§3)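 Male ICR mice, single ip dose on day 0 in 0.5% carboxymethylcellulose sodium in water, six per group. Blood drawn from the posterior vena cava under anesthesia on days 1, 4, 8. Serum obtained by centrifugation (1500g, 10 min) and run on a biochemistry analyzer. Values are mean ± SE.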

[11] = test system: L1210; test: Antitumor activity against L1210 Leukemia cells in mice at 50 mg/kg; format: functional, organism-based; design: dose 50 mg/kg; conditions: Mus musculus
How it was run: (§4)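 BDF1 male mice inoculated ip on day 0 with 1 × 10^6 viable (trypan blue-excluding) L1210 cells, or cisplatin-resistant L1210 cells, maintained by serial ip passage in DBA/2 mice. The resistant line came from continuous exposure to rising cisplatin and was passaged in DBA/2 mice given cisplatin 5 mg/kg ip on days 1 and 5. Drug ip on days 1, 5, 9; seven mice per dose; end day 50; %T/C from mean survival time.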

[12] = test system: L1210; test: Antitumor activity against Cisplatin-Resistant L1210 Leukemia cells in mice at their respective dose at 50 mg/kg, ip, days; format: functional, organism-based; design: dose 50 mg/kg; conditions: Mus musculus; how it was run: as §4
[13] = test system: L1210; test: Antitumor activity against L1210 Leukemia cells in mice at 12.5 mg/kg; format: functional, organism-based; design: dose 12.5 mg/kg; conditions: Mus musculus; how it was run: as §4
[14] = test system: L1210; test: Antitumor activity against L1210 Leukemia cells in mice at 25 mg/kg; format: functional, organism-based; design: dose 25 mg/kg; conditions: Mus musculus; how it was run: as §4
[15] = test system: L1210; test: Antitumor activity against Cisplatin-Resistant L1210 Leukemia cells in mice at their respective dose at 25 mg/kg, ip, days; format: functional, organism-based; design: dose 25 mg/kg; conditions: Mus musculus; how it was run: as §4
[16] = test system: Mus musculus; test: The serum levels of blood urea nitrogen in mice after a single intraperitoneal at dose 150 mg/kg on day 8; format: functional, organism-based; design: dose 150 mg/kg; how it was run: as §3
[17] = test system: L1210; test: Antitumor activity against L1210 Leukemia cells in mice at 6.25 mg/kg; format: functional, organism-based; design: dose 6.25 mg/kg; conditions: Mus musculus; how it was run: as §4
[18] = test system: Mus musculus; test: The serum levels of creatinine in mice after a single intraperitoneal at dose 150 mg/kg on day1; format: functional, organism-based; design: dose 150 mg/kg; how it was run: as §3
[19] = organism: Mus musculus; test: Number of toxic deaths/number of animals tested; format: functional, organism-based; how it was run: as §2
[20] = organism: Mus musculus; test: Number of cures/number of animals tested; out of 7 mouse; format: functional, organism-based; how it was run: as §2
[21] = test system: Mus musculus; test: The serum levels of creatinine in mice after a single intraperitoneal at dose 150 mg/kg on day 8; format: functional, organism-based; design: dose 150 mg/kg; how it was run: as §3
[22] = test system: Mus musculus; test: The serum levels of creatinine in mice after a single intraperitoneal at dose 150 mg/kg on day 4; format: functional, organism-based; design: dose 150 mg/kg; how it was run: as §3
[23] = test system: Mus musculus; test: The serum levels of blood urea nitrogen in mice after a single intraperitoneal at dose 150 mg/kg on day 4; format: functional, organism-based; design: dose 150 mg/kg; how it was run: as §3
[24] = test system: L1210; test: Antitumor activity against Cisplatin-Resistant L1210 Leukemia cells in mice at their respective dose at 100 mg/kg, ip, days; format: functional, organism-based; design: dose 100 mg/kg; conditions: Mus musculus; how it was run: as §4
[25] = test system: L1210; test: Antitumor activity against L1210 (murine leukemia) cells in mice at 100 mg/kg i.p.; format: functional, organism-based; design: dose 100 mg/kg; conditions: Mus musculus; how it was run: as §4
[26] = test system: Mus musculus; test: The serum levels of creatinine in mice after a single intraperitoneal at dose 6.0 mg/kg on day 4; format: functional, organism-based; design: dose 6 mg/kg; how it was run: as §3
[27] = test system: Mus musculus; test: Antitumor activity against L1210 Leukemia cells in mice at their respective dose at 1.5 mg/kg, ip, days; format: functional, organism-based; design: dose 1.5 mg/kg; conditions: Leukemia cell; how it was run: as §4
[28] = test system: Mus musculus; test: The serum levels of blood urea nitrogen in mice after a single intraperitoneal at dose 6.0 mg/kg on day1; format: functional, organism-based; design: dose 6 mg/kg; how it was run: as §3
[29] = test system: Mus musculus; test: The serum levels of blood urea nitrogen in mice after a single intraperitoneal at dose 6.0 mg/kg on day 4; format: functional, organism-based; design: dose 6 mg/kg; how it was run: as §3
[30] = test system: Mus musculus; test: The serum levels of blood urea nitrogen in mice after a single intraperitoneal at dose 6.0 mg/kg on day 8; format: functional, organism-based; design: dose 6 mg/kg; how it was run: as §3
[31] = test system: L1210; test: Antitumor activity against Cisplatin-Resistant L1210 Leukemia cells in mice at their respective dose at 3.1 mg/kg, ip, days; format: functional, organism-based; design: dose 3.1 mg/kg; conditions: Mus musculus; how it was run: as §4
[32] = test system: Mus musculus; test: Antitumor activity against L1210 Leukemia cells in mice at their respective dose at 3.1 mg/kg, ip, days; format: functional, organism-based; design: dose 3.1 mg/kg; conditions: Leukemia cell; how it was run: as §4
[33] = test system: Mus musculus; test: The serum levels of creatinine in mice after a single intraperitoneal at dose 6.0 mg/kg on day 8; format: functional, organism-based; design: dose 6 mg/kg; how it was run: as §3
[34] = test system: L1210; test: Antitumor activity against Cisplatin-Resistant L1210 Leukemia cells in mice at their respective dose at 1.5 mg/kg, ip, days; format: functional, organism-based; design: dose 1.5 mg/kg; conditions: Mus musculus; how it was run: as §4
[35] = test system: Mus musculus; test: The serum levels of creatinine in mice after a single intraperitoneal at dose 6.0 mg/kg on day1; format: functional, organism-based; design: dose 6 mg/kg; how it was run: as §3

Q: With CARBOPLATIN [listing 1 of 2 here] as the sequence, how does the IC50 [1] read?
A: The IC50 was 19 µg/mL.

Q: And the IC50 [2]?
A: The IC50 was 34.02 µg/mL.

Q: And the IC50 [3]?
A: The IC50 was 5.8 µg/mL.

Q: And the IC50 [4]?
A: The IC50 was 153.38 µg/mL.

Q: What about the IC50 [5] of the same sequence?
A: The IC50 was 37.78 µg/mL.

Q: And the IC50 [6]?
A: Its IC50 is 6.4 µg/mL.

Q: What about the IC50 [7] of the same sequence?
A: The IC50 was 10.75 µg/mL.

Q: What about the IC50 [8] of the same sequence?
A: The IC50 was 10.5 µg/mL.

Q: For CARBOPLATIN [listing 2 of 2 here], which Ratio [9] is on record?
A: Its Ratio is 2.

Q: What about the BUN [10] of the same sequence?
A: The BUN was 24.4 mg 100ml-1.

Q: And the T/C [11]?
A: Its T/C is 196%.

Q: And the T/C [12]?
A: Its T/C is 132%.

Q: What about the T/C [13] of the same sequence?
A: The T/C was 125%.

Q: And the T/C [14]?
A: Its T/C is 148%.

Q: What about the T/C [15] of the same sequence?
A: Its T/C is 98%.

Q: What about the BUN [16] of the same sequence?
A: Its BUN is 28.6 mg 100ml-1.

Q: What about the T/C [17] of the same sequence?
A: Its T/C is 107%.

Q: What about the Creatinine [18] of the same sequence?
A: Its Creatinine is 0.25 mg 100ml-1.

Q: What about the Ratio [19] of the same sequence?
A: The Ratio was 1.

Q: What about the Ratio [20] of the same sequence?
A: Its Ratio is 1 and 2.

Q: And the Creatinine [21]?
A: The Creatinine was 0.31 mg 100ml-1.

Q: What about the Creatinine [22] of the same sequence?
A: The Creatinine was 0.19 mg 100ml-1.

Q: And the BUN [23]?
A: The BUN was 21.1 mg 100ml-1.

Q: And the T/C [24]?
A: Its T/C is 81%.

Q: What about the T/C [25] of the same sequence?
A: Its T/C is 197%.

Q: With CISPLATIN [listing 1 of 2 here] as the sequence, how does the IC50 [1] read?
A: Its IC50 is 1.03 µg/mL.

Q: And the IC50 [2]?
A: Its IC50 is 2.83 µg/mL.

Q: And the IC50 [3]?
A: Its IC50 is 0.77 µg/mL.

Q: And the IC50 [4]?
A: The IC50 was 13.73 µg/mL.

Q: What about the IC50 [5] of the same sequence?
A: Its IC50 is 2.9 µg/mL.

Q: And the IC50 [6]?
A: Its IC50 is 0.51 µg/mL.

Q: What about the IC50 [7] of the same sequence?
A: Its IC50 is 1.29 µg/mL.

Q: And the IC50 [8]?
A: Its IC50 is 0.83 µg/mL.

Q: With CISPLATIN [listing 2 of 2 here] as the sequence, how does the Creatinine [26] read?
A: Its Creatinine is 0.28 mg 100ml-1.

Q: What about the T/C [17] of the same sequence?
A: Its T/C is 82%.

Q: And the T/C [27]?
A: Its T/C is 142%.

Q: And the Ratio [19]?
A: Its Ratio is 5 and 2.

Q: And the BUN [28]?
A: Its BUN is 24.8 mg 100ml-1.

Q: And the BUN [29]?
A: Its BUN is 43.1 mg 100ml-1.

Q: What about the BUN [30] of the same sequence?
A: The BUN was 32.5 mg 100ml-1.

Q: What about the T/C [31] of the same sequence?
A: The T/C was 109%.

Q: And the T/C [32]?
A: Its T/C is 167%.

Q: And the Creatinine [33]?
A: The Creatinine was 0.4 mg 100ml-1.

Q: And the T/C [34]?
A: The T/C was 86%.

Q: What about the Creatinine [35] of the same sequence?
A: Its Creatinine is 0.26 mg 100ml-1.
